Screening results deposited in PubChem BioAssay by The Scripps Research Institute Molecular Screening Center.
This is a sample that favours compounds with a hit; in the whole collection about 3.6% have one here.
PAFAH1B2 FP inh: inhibitors of human PAFAH1B2. P68402. recombinant PAFAH1B2, FP-rhodamine activity probe, fluorescence polarization. inhibition, % at 3.39 µM. actives 1.2% (n = 340,000);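 active = inhibition above the mean of all tested compounds plus 3 SD, cut at about 24% in these data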;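 note: 0% = enzyme with DMSO and 100% = wells lacking PAFAH1B2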
Target sequence (P68402 whole entry, looked up): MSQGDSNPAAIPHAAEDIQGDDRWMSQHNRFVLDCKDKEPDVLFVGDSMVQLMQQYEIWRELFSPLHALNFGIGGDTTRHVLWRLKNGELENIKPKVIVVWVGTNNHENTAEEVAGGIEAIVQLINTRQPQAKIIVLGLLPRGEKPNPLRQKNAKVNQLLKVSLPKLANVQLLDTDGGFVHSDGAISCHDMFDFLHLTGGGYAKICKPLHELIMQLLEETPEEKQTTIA
PAFAH2 inh: PAFAH2 (human) inhibition; Q99487; recombinant PAFAH2, FP-rhodamine activity probe, fluorescence polarization; inhibition, % at 3.39 µM; actives 0.99% (n = 340,000); AID 492956;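 active = inhibition above the mean over all tested compounds plus 3 SD, cut at about 30% in these data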;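 note: inhibitors block probe labeling of enzyme so polarization drops; 0% = enzyme with DMSO and 100% = wells lacking PAFAH2 protein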
PAFAH1B3 inh: PAFAH1B3 (human) inhibition. Q15102. recombinant PAFAH1B3, FP-rhodamine probe, fluorescence polarization. inhibition, % at 3.39 µM. actives 0.28% (n = 340,000). AID 492972;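 active = inhibition above the screen-wide average of all tested compounds plus 3 SD, cut at about 25% in these data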;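 note: 0% = enzyme with DMSO only and 100% = wells lacking PAFAH1B3 protein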
Target sequence (Q15102 whole entry, looked up): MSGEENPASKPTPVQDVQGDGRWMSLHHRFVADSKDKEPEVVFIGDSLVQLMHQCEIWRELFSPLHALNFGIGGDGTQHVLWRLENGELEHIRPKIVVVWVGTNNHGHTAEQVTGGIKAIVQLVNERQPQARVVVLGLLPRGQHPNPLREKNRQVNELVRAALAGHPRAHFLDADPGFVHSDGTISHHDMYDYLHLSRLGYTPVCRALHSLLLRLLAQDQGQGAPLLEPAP
VIM-2 inh: blocks Pseudomonas aeruginosa VIM-2 metallo-beta-lactamase; actives 0.89% (n = 290,000); purified VIM-2, nitrocefin hydrolysis, epi-absorbance fluorescence; inhibition, % at 5.6 µM; AID 1527;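 active = inhibition above the mean of all tested compounds plus 3 SD, cutoff set per screening run, cut at about 7.5% in these data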;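 note: red hydrolysis product quenches plate fluorescence so inhibitors raise well fluorescence; 0% = enzyme with DMSO and 100% = DMSO without enzyme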
IMP-1 inh: inhibitors of Pseudomonas aeruginosa IMP-1 metallo-beta-lactamase; actives 0.45% (n = 290,000); purified IMP-1, nitrocefin hydrolysis, epi-absorbance fluorescence; AID 1556; inhibition, % at 5.6 µM;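 active = inhibition above the mean plus 3 SD of all compounds in the same screening run, cut at about 4.5% in these data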;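 note: 0% = IMP-1 with DMSO and 100% = DMSO wells lacking enzyme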
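Assay system: purified recombinant IMP-1 beta-lactamase. Input: IMP-1 0.2 nM before substrate addition. Buffer or medium: Zinc- and detergent-supplemented HEPES buffer, pH 7.1. Schedule: 25 °C, 15 min preincubation, 25 min reaction. Signal: Epi-absorbance fluorescence, 480 nm excitation, 530 nm emission. Evaluation: percent inhibition from optical density relative to buffer-blank wells.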
pPAFAH FP inh: inhibitors of human plasma PAF acetylhydrolase (pPAFAH). inhibition, % at 3.39 µM. Q13093. recombinant pPAFAH, FP-rhodamine probe fluorescence polarization. actives 1.5% (n = 330,000);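 active = inhibition above the mean inhibition across the screen plus 3 SD, cut at about 25% in these data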;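 note: inhibitors block binding of the rhodamine activity-based probe so polarization drops; 0% = enzyme with DMSO and 100% = wells lacking pPAFAH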
* hit, by the source's call; . = not tested or not shown.

SMILES	PAFAH1B2 FP inh	PAFAH2 inh	PAFAH1B3 inh	VIM-2 inh	IMP-1 inh	pPAFAH FP inh
COc1ccc(C)cc1NC(=O)COC(=O)c1ccccc1SCC(=O)N1CCCC1	1	11	-4	.	.	2
COc1ccc(-c2noc(CSc3ccccc3)n2)cc1OC	24*	7	7	0	-3	14
CC1CCCC(NC(=O)COC(=O)CCC2CCCC2)C1C (configuration not stated)	2	-6	-4	-1	-2	28*
Cc1cc(SCc2ccc(Cl)c(Cl)c2)nc(=O)[nH]1	4	14	6	-4	-3	7
CC(=O)Nc1sc(C)c(C)c1C(=O)OCCOc1ccccc1	-1	-8	11	0	-4	12
CC(C)(C)C1CCC(=O)C(C2(O)C(=O)Nc3ccccc32)C1 (configuration not stated)	27*	0	10	-3	-3	5
Cc1ccccc1C(=O)N1CCc2c([nH]c3ccccc23)C1C(F)(F)F (configuration not stated)	2	-1	-8	-2	-1	2
CCCCN(C(=O)c1cccc(-n2cccc2)c1)c1c(N)n(Cc2ccccc2)c(=O)[nH]c1=O	2	7	-5	.	.	33*
CCCC(=O)Oc1ccc(N(C(=O)CCC)S(=O)(=O)c2cccs2)cc1	6	4	1	-2	-2	30*
COCCCN(C(=S)NC(=O)c1ccc(C(C)(C)C)cc1)c1c(N)n(Cc2ccccc2)c(=O)[nH]c1=O	27*	9	5	-4	-1	8
COc1ccc(-n2c(=O)cc(N3CCN(c4ccccc4OC)CC3)[nH]c2=O)cc1	-1	1	3	-1	-3	6
COc1ccc(/C=C2\SC(=S)N(CCC(=O)N3CCOCC3)C2=O)cc1	0	-5	-5	-3	0	-2
O=C(COC(=O)c1ncc(Cl)c(Cl)c1Cl)Nc1ccccc1OC(F)F	3	1	9	-2	-2	25*
Cc1cccc(Nc2nc(-c3ccc(O)cc3O)cs2)n1	1	0	13	-3	-4	12
Cc1oc(C)c2c(=O)ccc3c(c12)OC(N)=C(C#N)C3c1ccccc1 (configuration not stated)	2	9	8	-2	-1	13
COc1ccc(NC(=O)NCc2cccnc2)c(OC)c1	-4	1	4	0	16*	7
CCSc1ncc(Cl)c(C(=O)Nc2ccc(S(N)(=O)=O)cc2)n1	0	-7	8	8.6*	0	-7
CC(C)(C)OC(=O)N1CCC(c2c(C(=O)NCC3CCN(C4CCCC4)C3)cnn2-c2cccc(Cl)c2)CC1 (configuration not stated)	1	-5	4	-1	-4	1
COc1cc(OC)c2c(-c3cccc(-c4cccc(C)c4)c3)cc(=O)oc2c1	-3	-1	-10	.	.	7
CCCOc1ccc(C(=O)ON=C2CCN(C)CC2)cc1	4	78*	-4	-1	0	26*
Cc1[nH]n(-c2ccccc2)c(=O)c1C(C[N+](=O)[O-])c1ccc(Br)cc1 (configuration not stated)	35*	7	23	-6	-4	5
CSc1nnc(-c2cccs2)n1-c1ccccc1	6	1	2	-4	-4	-3
COc1ccc(CCC(=O)Nc2nc(C)c(C(=O)N(C)C)s2)cc1	1	0	2	-4	11*	-5
CC(C)C[C@@H](CNCC(=O)[C@H](C)NC(=O)c1[nH]cnc1C(=O)N[C@H](CN)CC(C)C)NC(=O)c1nc[nH]c1C(=O)N[C@@H](C)C(=O)O	9	-1	8	.	.	.
CCOc1cccc(C(=O)NC(=S)Nc2ccccc2)c1	-2	-2	-3	-2	-3	-3
SMILES	PAFAH1B2 FP inh	PAFAH2 inh	PAFAH1B3 inh	VIM-2 inh	IMP-1 inh	pPAFAH FP inh
CC(=O)C(=Nc1ccc(Cl)cc1Cl)NNc1cccc(Cl)c1	-1	-7	1	-4	-5	25*
Nc1nnc(CC(=O)N/N=C/c2ccc(-c3ccccc3)o2)s1	2	12	4	-3	-3	3
COc1ccc(OC)c(NC(=O)COC(=O)CCNc2ccccc2OC)c1	-1	3	2	.	.	7
Cc1cccc(N(CC(=O)NC2CCCC2)C(=O)CNC(=O)c2ccco2)c1C	-2	-8	-3	-3	-3	4
O=C(CCl)N(c1ccccc1)C1CCCCC1	33*	0	2	-1	-3	0
Cc1ccsc1/C=N/NC(=O)CNC(=O)c1cccc([N+](=O)[O-])c1C	12	2	13	0	-3	-1
Cc1cccc(OCC(=O)NCC(=O)N/N=C/c2cc(Br)cc(Br)c2O)c1	34*	13	8	-3	1	24
Cc1cccn2c(=O)c3cc(C(=O)NCC4CCCO4)c(=N)n(CCc4ccccc4)c3nc12 (configuration not stated)	-3	-4	4	0	-4	3
COc1ccc(/C=C/C(=O)c2ccc(OC)cc2OC)c(OC)c1	-1	-10	2	1	-1	-6
O=C(Nc1ccc(N2CCCC2)cc1)c1ccc2ccccc2c1	3	-1	4	4	-1	34*
NC(=O)c1c(NC(=O)COC(=O)c2ccc(O)c(Cl)c2)sc2c1CCCC2	8	27	-1	.	.	15
O=C(N/N=C/c1ccc(-c2ccccc2C(=O)O)o1)c1cccs1	3	4	0	-5	-3	28*
COc1ccc(NS(=O)(=O)c2ccc(OC)c(N(C)S(=O)(=O)c3ccc(Cl)cc3)c2)cc1	1	-2	-5	-2	-2	28*
CCN1C(=O)[C@H]2[C@@H](c3ccc(C)cc3)N3C(=O)N(c4ccccc4)C(=O)[C@@]3(CC)[C@H]2C1=O	9	6	9	-3	-4	8
C=CCNC(=S)Nc1sc2c(c1C(N)=O)CCCC2	.	.	.	-3	-3	3
CCCC1/C(=N/O)CC(c2ccccc2)NC1c1ccccc1 (configuration not stated)	5	-1	2	-5	-3	27*
NC(=O)C(c1ccccc1)c1ccc(C(=O)c2ccccc2)cc1 (configuration not stated)	4	-3	7	-2	-4	6
CC(C)(C)Cc1nnc(NC(=O)CSc2ccccc2)s1	7	0	8	-3	-3	-2
O=C(COC(=O)COc1ccc(Cl)cc1)Nc1ncc(Br)s1	2	9	-3	.	.	.
Oc1ccc(/C=N/N(c2ccccc2)c2ccccc2)cc1O	1	-5	4	-3	-5	69*
CCN1CCN(c2ccc(NC(=O)c3ccc4c(c3)[nH]c(=O)n4Cc3ccc(F)cc3)cc2)CC1	4	-4	1	9.2*	-2	8
Cc1c(/C(O)=C2/C(=O)C(=O)N(CCN3CCOCC3)C2c2cccs2)cnn1-c1ccccc1 (configuration not stated)	4	3	9	0	6.1*	3
Cc1ccc(/C=C/C(=O)OCC(=O)Nc2ccccc2Sc2ccccc2)cc1	9	-4	-3	-2	-1	4
O=C(COC(=O)c1c[nH]c2ccccc12)Nc1ccc(F)cc1	0	77*	1	.	.	30*
